APP 5'UTR act = activators of APP 5'UTR luciferase reporter, primary screen, SH-SY5Y cells; actives 1% (n = 190,000); SH-SY5Y APP 5'UTR luciferase reporter, luminescence; zero percent = DMSO vehicle wells; activation, % at 2 µM;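 active means activation above a set limit, based on mean plus 3 SD of controls, cut at about 140% in these data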
FLuc inhib CS = firefly luciferase enzyme inhibitors, primary screen, artefact control for luciferase-based inhibitor screens, biochemical, luminescence, ATPLite | Luciferin 4-monooxygenase (Photinus pyralis), P08659 | 10 min | inhibition, % at 10 µM | actives 1.5% (n = 200,000) | AID 1006, 2008;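 active means inhibition above about 50% when tested at 10 µM, limit read from the data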
Target sequence (P08659 whole entry, looked up): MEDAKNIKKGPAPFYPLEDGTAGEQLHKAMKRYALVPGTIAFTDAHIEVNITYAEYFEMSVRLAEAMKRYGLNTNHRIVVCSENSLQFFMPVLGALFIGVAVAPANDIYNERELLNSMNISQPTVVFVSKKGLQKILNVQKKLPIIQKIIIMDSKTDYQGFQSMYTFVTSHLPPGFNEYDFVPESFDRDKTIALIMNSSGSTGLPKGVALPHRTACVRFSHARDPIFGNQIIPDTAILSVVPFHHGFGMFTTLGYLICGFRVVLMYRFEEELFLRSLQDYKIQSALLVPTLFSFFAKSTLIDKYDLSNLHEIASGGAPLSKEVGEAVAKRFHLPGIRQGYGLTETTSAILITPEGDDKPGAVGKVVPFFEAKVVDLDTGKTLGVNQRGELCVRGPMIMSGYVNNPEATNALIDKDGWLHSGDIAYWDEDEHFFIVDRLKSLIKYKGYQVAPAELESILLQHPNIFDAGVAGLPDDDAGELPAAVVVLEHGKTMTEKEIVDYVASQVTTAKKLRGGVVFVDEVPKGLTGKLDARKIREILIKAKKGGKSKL
STAT1 act = STAT1 signaling activators, primary screen, cell-based, HTS, luciferase reporter. NIH 3T3 STAT1-luciferase reporter, IFN-gamma, luminescence; 100% = IFN-gamma alone, no compound. activation (% of control), % at 5.5 µM. actives 2.6% (n = 200,000). AID 932, 2007;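 active means activation above the screen-wide mean activation plus 3 SD, cut at about 130% in these data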
FLuc act counter = FLuc activators, initial screening, artefact control for FLuc-dependent activation tests, biochemical, ATPlite luminescence. Luciferin 4-monooxygenase (Photinus pyralis), P08659. ATPlite luciferase biochemical, 10 min; 0 = ATP-free wells, 1 = DMSO control. activation factor at 10 µM. 200,000 tested, under 10 active;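 active means luciferase activation factor, scaled between plate controls, of at least 2 with compound at 10 µM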
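Assay system: Luciferase/luciferin reagent mix; Medium: PBS as buffer for the ATP substrate; Dosing: test compounds dosed from 2 mM stocks in 100% DMSO; Times: 10 min, room temperature; Signal: luminescence from luciferase reaction; Read-out: luciferase activation; Controls: No-ATP low control, compound-free enzyme-plus-ATP high control.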
NF-kB expr up = activators of NF-kB expression in neurons, primary screen, cell-based, HTS; human neuronal cells, NF-kB reporter expression; hits give high values; fold change at 12.5 µM; actives 1.6% (n = 190,000); AID 1239, 2008; in the data active means fold change above about 3.3
Each line names hits and unclear results; the compound was inactive in the other large screens. Sampled rows, rich in hits. Any-hit rate of the full collection: about 4.3%.

COc1ccc(/C=C2\SC(=S)N(CC(=O)OCC(=O)Nc3ccc(C)cc3Cl)C2=O)cc1	none
O=C(NCC1CCCO1)C(c1cccs1)N(C(=O)c1ccc(CN2CCOCC2)o1)c1ccc(Cl)cc1 (stereo not drawn)	none
Cc1ccc(NC(=S)N/N=C/c2c(C)nn(-c3ccccc3)c2N2CCCC2)cc1	none
O=C(c1nc2ccccn2c1CNCCOc1cccnc1)N1CCOCC1	none
Fc1ccc(Nc2nc(-c3ccncc3)cs2)cc1	STAT1 act 143.9
COc1ccccc1OCc1nc2ccccc2[nH]1	STAT1 act 132, NF-kB expr up 4
CC(=O)NC1(c2ccccc2)CCN(c2cc(C)nc(-c3ccccc3)n2)CC1	none
Brc1ccc(-c2nc(-c3ccccc3)no2)o1	APP 5'UTR act 143, STAT1 act 149, NF-kB expr up 4.1
CCn1nnc(NC(=O)c2ccc(C(C)(C)C)cc2)n1	FLuc inhib CS 82, NF-kB expr up 3.7
COc1ccc(CN(C(=O)Cn2nnc(-c3ccc(C)o3)n2)C(C(=O)NCC2CCCO2)c2ccco2)cc1 (stereo not drawn)	none
CC/C(=N\NC(=O)c1csc(C)c1C)c1cccs1	FLuc inhib CS 81, STAT1 act 138, NF-kB expr up 5.2
O=C(COC(=O)CCCN=C1NS(=O)(=O)c2ccccc21)NC(=O)NC1CCCC1	none
COc1cc(C(=O)Nc2cc(C)ccn2)cc(OC)c1OC	none
CCOc1ccc(NC(=O)c2nn(C)cc2Br)cc1	FLuc inhib CS 70.3
Cc1nc(C)c(/C(O)=C/c2nc3ccccc3oc2=O)s1	NF-kB expr up 4.75
Oc1cccc(/C=N/Nc2cccc3cccnc23)c1	APP 5'UTR act 227, FLuc inhib CS 81, NF-kB expr up 8.9
Cn1nnc2c(NCc3ccco3)nccc21	none
CC(C)C(=O)Nc1cccc(C(=O)Nc2nnc(C(C)C)s2)c1	STAT1 act 146
COc1ccc2nc3sc(C(=O)NCCN4CCc5ccccc5C4)cc3cc2c1	STAT1 act 129
COc1ccc(NC(=O)c2noc3c2CCC3)cc1	APP 5'UTR act 143, STAT1 act 139, NF-kB expr up 4
COc1cccc(OC)c1C(=O)Nc1ccc2c(c1)Cc1ccccc1-2	none
COCCn1c(C)cc(C(=O)COC(=O)c2ccc3ncsc3c2)c1C	STAT1 act 132
Cc1cccc(NC(=O)c2cc(=O)c3ccccc3o2)n1	STAT1 act 134
CCOc1ccccc1N1CCN(C(=O)c2csc(C)c2CC)CC1	none
O=C(Nc1ccc2c(c1)OCO2)Nc1ccccn1	FLuc inhib CS 50, STAT1 act 148
CC(=O)Nc1ccc(Oc2cc(NC(C)=O)cc([N+](=O)[O-])c2)cc1	none
Clc1ccc(-n2cc(COCc3ccccc3)nn2)cc1	APP 5'UTR act 170, NF-kB expr up 4.1
COc1cc(/C=C2/C(=O)c3cccc([N+](=O)[O-])c3C2=O)c(Br)cc1O	FLuc inhib CS 64
Cc1cccc(NC(=O)c2cnc3sccn3c2=O)c1C	STAT1 act 136
CN(C)C(=S)c1ccc2ccccc2n1	none
COc1ccc(NC(=O)C(=O)NCCN2CCN(C(=O)c3ccco3)CC2)cc1	none
O=C(Nc1ccon1)c1cc2c(s1)CCCC2	APP 5'UTR act 164, FLuc inhib CS 70, STAT1 act 133, NF-kB expr up 5.6
COC(=O)c1nnn(-c2ccsc2C(=O)OC)c1C(=O)OC	none
Cc1ccc2nc(N3C(=O)C(O)=C(C(=O)c4ccco4)C3c3cccs3)sc2c1 (stereo not drawn)	APP 5'UTR act 170
CC(C)n1c(/C=C/c2ccccc2)nc2ccccc21	FLuc inhib CS 70
Cc1ccc(-n2nc3ccc(NC(=O)C(C)C)cc3n2)cc1	APP 5'UTR act 194, STAT1 act 135
O=C(Nc1ccc(N2CCOCC2)cc1)c1cn2ccccc2n1	FLuc inhib CS 93
CC(=O)c1nnn(-c2ccc([N+](=O)[O-])cc2C)c1C	none
Cc1cnc(C)c(N2CCN(Cc3nc(-c4ccccc4)no3)CC2)n1	none
Cc1ccc(Cc2cnc(NC(=O)C3CCCO3)s2)cc1 (stereo not drawn)	APP 5'UTR act 145.2, STAT1 act 134.6, NF-kB expr up 4.51
Cn1cc(S(=O)(=O)Oc2ccccc2)c(=O)n(C)c1=O	none (no result: NF-kB expr up)
CCc1ccc(C(C(=O)NC2CCCCC2)N(C(=O)CNC(=O)c2ccco2)c2cccnc2)cc1 (stereo not drawn)	none (no result: FLuc inhib CS, FLuc act counter, NF-kB expr up)
O=c1/c(=C\c2cccn2-c2ccccc2)sc2nc3ccccc3n12	none
Clc1ccc(-c2nnc(-c3ccccc3)o2)c(Cl)c1	FLuc inhib CS 86, NF-kB expr up 5
Cc1nnc(NC(=O)c2cccc(NC(=O)C(C)C)c2)s1	none
C/C(=N/Oc1nc(C)cc(C)n1)c1ccc(Br)cc1	none
CN(/N=C/c1ccc([N+](=O)[O-])o1)c1ccccc1	STAT1 act 135
Cc1ccc(NCc2nnc(SCC(=O)N3c4ccccc4Sc4ccccc43)o2)c(C)c1	none (no result: APP 5'UTR act)
O=C(/C=C/c1ccccc1)N1CCC(c2ccccc2)C1 (stereo not drawn)	APP 5'UTR act 141, STAT1 act 137, NF-kB expr up 4.4
O=C(Nc1ccccc1F)c1ccc(CSc2ncccn2)cc1	APP 5'UTR act 155, STAT1 act 138
C=CCNC(=S)NC(=O)c1oc2ccccc2c1C	STAT1 act 134
COc1cc(NC(=O)Cn2nc(C(F)(F)F)c(Br)c2C)cc([N+](=O)[O-])c1	none
CCCn1c(O)c(C=Nc2ccccc2)sc1=S	STAT1 act 138
Clc1ccc2[nH]cc(-c3nnnn3-c3ccc4ccccc4c3)c2c1	none
O=C(CC1C(=O)NCCN1Cc1c(F)cccc1Cl)NC1CCCC1 (stereo not drawn)	none
Cc1cc(C)c(S(=O)(=O)N2CCCOC2CNC(=O)C(=O)NCc2ccco2)c(C)c1 (stereo not drawn)	none
Cc1cccc(N=C2NN=C(c3ccccc3F)CS2)c1C	none
CCCN1CCN(CCCNC(=S)Nc2ccc(OC)cc2)CC1	none
Cc1ccc(N=C2SC(C(=O)Nc3ccc(OC(F)(F)F)cc3)C(N)=C2C(=O)Nc2c(C)cc(C)cc2C)cc1 (stereo not drawn)	none
CC1=Nc2ccccc2N=C(NC(=O)c2ccccc2)C1c1ccccc1 (stereo not drawn)	none
COC(=O)Cc1c(C)nc2nc(-c3ccc(C)cc3)[nH]n2c1=O	FLuc inhib CS 50
CCOc1ccc(-c2ccc(SCC(=O)Nc3nnc(C)s3)nn2)cc1	APP 5'UTR act 183, FLuc inhib CS 65
Cc1onc(CO)c1C(=O)Nc1nccs1	none
N#Cc1cnn2c3c(cnc12)C(=O)N1CCc2ccccc2C1C3 (stereo not drawn)	none
COc1ccc(-c2cn3c(n2)CCC3)cc1	STAT1 act 129
C=CCOc1ccccc1CNc1ccc2c(c1)OCCO2	FLuc inhib CS 74
CC(C)(C)n1cnc2cc(NC(=O)c3cccs3)ccc21	FLuc inhib CS 71.0, STAT1 act 141.7, NF-kB expr up 4.04
Cc1ccccc1-c1nnc(SCc2ccccc2)o1	STAT1 act 132
COc1cccc2cc(C(=O)Nc3cccc(C)n3)c(=O)oc12	FLuc inhib CS 54 (no result: APP 5'UTR act, STAT1 act, NF-kB expr up)
Cc1ccc(N=Nc2[nH]c3ccccc3c2O)cc1	STAT1 act 130

Source: PubChem
